Test [1] deals with T1, Adrenergic receptor alpha-1 (Homo sapiens, UniProt P35348+P25100+P35368).
T1 sequence (P35348 whole entry): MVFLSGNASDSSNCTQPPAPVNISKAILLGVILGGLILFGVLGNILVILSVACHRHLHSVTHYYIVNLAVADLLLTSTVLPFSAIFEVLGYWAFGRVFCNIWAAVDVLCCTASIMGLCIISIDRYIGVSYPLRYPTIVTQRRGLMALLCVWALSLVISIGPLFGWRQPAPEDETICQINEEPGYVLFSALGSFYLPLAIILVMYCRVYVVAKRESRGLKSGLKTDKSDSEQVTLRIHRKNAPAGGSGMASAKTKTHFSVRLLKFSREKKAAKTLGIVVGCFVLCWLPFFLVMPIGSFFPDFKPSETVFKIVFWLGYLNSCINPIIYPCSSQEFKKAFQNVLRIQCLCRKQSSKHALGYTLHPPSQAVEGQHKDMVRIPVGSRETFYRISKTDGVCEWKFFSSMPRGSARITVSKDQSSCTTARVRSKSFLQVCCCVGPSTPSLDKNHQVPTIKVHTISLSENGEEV
T1 sequence (P25100 whole entry): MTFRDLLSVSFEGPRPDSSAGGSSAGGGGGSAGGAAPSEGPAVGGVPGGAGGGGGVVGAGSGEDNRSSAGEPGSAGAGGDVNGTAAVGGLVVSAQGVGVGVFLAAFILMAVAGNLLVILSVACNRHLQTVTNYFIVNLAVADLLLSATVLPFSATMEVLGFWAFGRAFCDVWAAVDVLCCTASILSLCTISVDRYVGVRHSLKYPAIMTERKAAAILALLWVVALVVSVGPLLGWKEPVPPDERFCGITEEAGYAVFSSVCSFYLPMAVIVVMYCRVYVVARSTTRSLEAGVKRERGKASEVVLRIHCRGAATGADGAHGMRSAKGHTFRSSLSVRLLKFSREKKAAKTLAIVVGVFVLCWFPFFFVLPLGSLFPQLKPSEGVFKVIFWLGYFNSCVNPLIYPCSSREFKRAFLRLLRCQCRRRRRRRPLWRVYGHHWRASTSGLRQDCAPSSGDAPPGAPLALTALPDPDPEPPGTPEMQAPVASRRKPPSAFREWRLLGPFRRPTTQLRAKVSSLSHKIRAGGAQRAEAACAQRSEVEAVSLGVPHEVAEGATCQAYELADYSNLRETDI
T1 sequence (P35368 whole entry): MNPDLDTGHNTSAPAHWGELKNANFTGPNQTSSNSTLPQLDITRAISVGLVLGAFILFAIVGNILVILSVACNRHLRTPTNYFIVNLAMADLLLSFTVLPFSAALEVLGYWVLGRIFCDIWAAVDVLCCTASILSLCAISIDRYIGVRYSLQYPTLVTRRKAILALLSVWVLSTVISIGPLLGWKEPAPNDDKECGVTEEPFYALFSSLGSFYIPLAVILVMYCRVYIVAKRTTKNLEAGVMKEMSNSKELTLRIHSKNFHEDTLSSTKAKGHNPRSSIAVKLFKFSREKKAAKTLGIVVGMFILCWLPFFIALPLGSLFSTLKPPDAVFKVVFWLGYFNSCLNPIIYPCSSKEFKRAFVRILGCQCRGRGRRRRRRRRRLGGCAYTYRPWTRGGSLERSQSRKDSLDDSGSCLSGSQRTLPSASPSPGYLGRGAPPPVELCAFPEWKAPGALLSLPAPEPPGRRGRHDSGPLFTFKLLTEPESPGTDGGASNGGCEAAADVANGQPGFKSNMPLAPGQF
The experiment in a line: (§1) In vitro binding affinity towards Alpha-1 adrenergic receptor by displacing [3H]prazosin radioligand. It is filed as protein assay.

Test [2] deals with Adrenergic receptor alpha-1 (Homo sapiens) (UniProt P35348+P25100+P35368). Kind of test: Selectivity ratio of alpha-1 receptor to that of NMDA was determined. It is filed as protein assay.
In test [3] the target is Glutamate [NMDA] receptor. Kind of test: Displacement of [3H]25-6981 from N-methyl-D-aspartate glutamate receptor. It is filed as protein-complex assay.
Another test concerns Mus musculus. The experiment in a line: In vivo evaluation for sound induced seizures in DBA/2 mice on intraperitoneal administration of compound 30 minutes before testing. The following applies: ip. It is filed as functional. A digest of the protocol: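 Mice given the compound intraperitoneally, then tested in the standard sound-induced seizure assay. An ED50 in mg/kg was derived for protection.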

In test [4] the target is T2, Alpha-1A adrenergic receptor (Homo sapiens, UniProt P35348).
T2 sequence (P35348 whole entry): T1 sequence (P35348 whole entry)
Described as §1.

The target of test [5] is Glutamate receptor ionotropic, NMDA 2B (Rattus norvegicus, UniProt P35439+Q00960). Kind of test: Evaluated for in vitro inhibition of recombinant rat NR1C/2B receptor expressed in xenopus oocytes. It is filed as cell-based, Oocyte. A digest of the protocol: (§2)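 Two-electrode voltage clamp on Xenopus oocytes expressing recombinant rat NMDA receptors, NR1C/2A or NR1C/2B subunit combination. Concentrations spanned 10 nM–[…]. Values are the geometric mean of three experiments.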

Test [6] has as its target Glutamate receptor ionotropic, NMDA 2A (Rattus norvegicus, UniProt P35439+Q00959). Kind of test: Evaluated for in vitro inhibition of recombinant rat NR1C/2A receptor expressed in xenopus oocytes. It is filed as cell-based, Oocyte. An outline of the steps:
as §2

Chain of Glutamate receptor ionotropic, NMDA 2A (Q00959 whole entry, one chain of several): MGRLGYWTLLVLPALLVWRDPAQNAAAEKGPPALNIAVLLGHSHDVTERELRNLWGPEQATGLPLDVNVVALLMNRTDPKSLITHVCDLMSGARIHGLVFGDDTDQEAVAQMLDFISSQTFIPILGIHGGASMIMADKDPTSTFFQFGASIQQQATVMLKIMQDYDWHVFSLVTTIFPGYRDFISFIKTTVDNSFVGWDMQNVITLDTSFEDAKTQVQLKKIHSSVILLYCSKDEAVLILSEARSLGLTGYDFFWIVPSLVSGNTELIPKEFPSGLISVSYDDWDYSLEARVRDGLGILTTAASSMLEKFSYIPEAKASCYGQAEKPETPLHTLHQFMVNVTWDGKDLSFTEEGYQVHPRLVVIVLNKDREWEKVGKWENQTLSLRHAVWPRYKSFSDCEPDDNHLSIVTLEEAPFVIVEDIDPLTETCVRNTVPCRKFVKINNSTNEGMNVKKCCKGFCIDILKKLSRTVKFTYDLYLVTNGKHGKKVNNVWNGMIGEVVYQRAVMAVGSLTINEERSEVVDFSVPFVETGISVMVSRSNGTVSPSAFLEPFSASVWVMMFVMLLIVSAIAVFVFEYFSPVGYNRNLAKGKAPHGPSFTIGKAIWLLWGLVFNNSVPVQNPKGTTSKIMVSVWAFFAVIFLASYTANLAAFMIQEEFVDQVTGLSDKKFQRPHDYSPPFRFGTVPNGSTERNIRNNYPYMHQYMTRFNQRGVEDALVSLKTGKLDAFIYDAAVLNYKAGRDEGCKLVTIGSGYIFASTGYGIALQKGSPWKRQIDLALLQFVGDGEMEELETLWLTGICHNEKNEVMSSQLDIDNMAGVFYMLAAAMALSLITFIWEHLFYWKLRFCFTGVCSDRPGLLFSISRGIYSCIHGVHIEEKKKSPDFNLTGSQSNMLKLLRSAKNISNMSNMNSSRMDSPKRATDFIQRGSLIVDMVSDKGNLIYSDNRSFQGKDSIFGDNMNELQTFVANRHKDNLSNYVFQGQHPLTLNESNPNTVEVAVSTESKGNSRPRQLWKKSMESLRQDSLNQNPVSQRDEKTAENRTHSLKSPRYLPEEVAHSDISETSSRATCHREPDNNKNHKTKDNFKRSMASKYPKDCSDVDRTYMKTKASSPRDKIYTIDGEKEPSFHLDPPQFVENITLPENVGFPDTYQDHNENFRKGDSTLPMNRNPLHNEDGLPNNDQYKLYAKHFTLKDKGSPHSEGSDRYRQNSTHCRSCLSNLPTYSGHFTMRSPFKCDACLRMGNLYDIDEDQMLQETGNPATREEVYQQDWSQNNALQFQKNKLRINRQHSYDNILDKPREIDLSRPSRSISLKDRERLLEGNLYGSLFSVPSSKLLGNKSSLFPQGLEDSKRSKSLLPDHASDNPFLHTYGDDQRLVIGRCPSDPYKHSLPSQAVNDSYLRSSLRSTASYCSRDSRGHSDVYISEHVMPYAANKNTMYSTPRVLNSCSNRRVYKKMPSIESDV
Chain of Glutamate receptor ionotropic, NMDA 2B (Q00960 whole entry, one chain of several): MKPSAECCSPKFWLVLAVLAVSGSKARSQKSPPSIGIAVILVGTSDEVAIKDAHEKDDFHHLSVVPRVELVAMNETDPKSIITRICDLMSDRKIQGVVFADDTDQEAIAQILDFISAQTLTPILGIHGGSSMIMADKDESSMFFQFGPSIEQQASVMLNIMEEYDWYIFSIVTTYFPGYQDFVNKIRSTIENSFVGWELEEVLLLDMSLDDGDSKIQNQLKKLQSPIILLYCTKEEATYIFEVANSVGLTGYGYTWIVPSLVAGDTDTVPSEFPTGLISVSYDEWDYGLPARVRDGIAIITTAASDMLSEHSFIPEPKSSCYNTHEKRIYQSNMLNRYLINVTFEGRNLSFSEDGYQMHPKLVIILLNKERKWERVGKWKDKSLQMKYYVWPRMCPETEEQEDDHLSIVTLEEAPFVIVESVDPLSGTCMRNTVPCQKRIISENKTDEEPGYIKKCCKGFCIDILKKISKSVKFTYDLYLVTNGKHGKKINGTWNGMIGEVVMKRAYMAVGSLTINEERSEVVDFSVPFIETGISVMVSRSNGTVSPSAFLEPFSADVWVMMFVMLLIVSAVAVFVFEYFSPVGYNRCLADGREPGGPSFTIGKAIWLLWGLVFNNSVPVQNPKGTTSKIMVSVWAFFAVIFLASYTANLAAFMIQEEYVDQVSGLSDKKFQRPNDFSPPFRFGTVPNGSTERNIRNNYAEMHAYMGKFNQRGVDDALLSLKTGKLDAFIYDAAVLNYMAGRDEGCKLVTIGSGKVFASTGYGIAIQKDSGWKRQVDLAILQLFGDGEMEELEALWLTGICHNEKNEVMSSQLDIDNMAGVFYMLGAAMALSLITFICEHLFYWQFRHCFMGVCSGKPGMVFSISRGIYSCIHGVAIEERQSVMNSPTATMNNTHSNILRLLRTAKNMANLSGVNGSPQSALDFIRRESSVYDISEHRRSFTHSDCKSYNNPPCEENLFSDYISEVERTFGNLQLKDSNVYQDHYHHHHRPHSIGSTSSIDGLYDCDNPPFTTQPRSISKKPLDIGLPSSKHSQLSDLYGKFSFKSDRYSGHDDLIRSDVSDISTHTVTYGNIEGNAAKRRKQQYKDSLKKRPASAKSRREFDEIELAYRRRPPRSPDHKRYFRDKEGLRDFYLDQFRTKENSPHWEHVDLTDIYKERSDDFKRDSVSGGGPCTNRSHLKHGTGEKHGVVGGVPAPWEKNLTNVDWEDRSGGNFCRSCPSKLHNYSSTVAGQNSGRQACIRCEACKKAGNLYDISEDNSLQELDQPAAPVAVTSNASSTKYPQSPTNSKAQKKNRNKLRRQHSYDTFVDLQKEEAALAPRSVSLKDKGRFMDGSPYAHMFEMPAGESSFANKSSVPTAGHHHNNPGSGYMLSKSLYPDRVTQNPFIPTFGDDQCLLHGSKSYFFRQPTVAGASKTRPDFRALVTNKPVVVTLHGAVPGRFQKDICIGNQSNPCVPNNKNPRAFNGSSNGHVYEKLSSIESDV

In the case of `C[C@@H](CN1CCC(Cc2ccccc2)CC1)[C@@H](O)c1ccc(O)cc1`, the figures for the Ki in test [1] and in test [3] were 0.18 µM and 0.0056 µM, respectively. In addition, in test [2], the Selectivity ratio is 32.

As to `Cc1ccc(CC2(O)CCN(C[C@@H](O)Cc3ccc(O)cc3)CC2)cc1`, the Ki in test [3] worked out at 0.0075 µM; in test [4], 7.3 µM. Moreover, in the test with Mus musculus, the 50% effect level (ED50) was put at a dose of 25 mg/kg.

Take `Cc1ccc(CC2(O)CCN(CC(O)Cc3ccc(O)cc3)CC2)cc1` (stereo not given): the figures for the Ki in test [1] and in test [3] were 5.915 µM and 0.0075 µM, respectively. The Selectivity ratio in test [2] stood at 789.

Regarding `Oc1ccc(C(O)CCN2CCC(Cc3ccccc3)CC2)cc1` (stereo not given), the results for the Ki in test [1] and in test [3] were 0.0244 µM and 0.0038 µM, respectively. Also, the Selectivity ratio in test [2] worked out at 6.

The compound `Oc1ccc(CC(O)CN2CCC(O)(Cc3ccc(Br)cc3)CC2)cc1` (stereo not given) displayed a Ki in test [1] of 2.439 µM. The Selectivity ratio in test [2] was found to be 216.

For the compound `Oc1ccc(CC(O)CN2CCC(O)(Cc3ccc(Cl)cc3)CC2)cc1` (stereo not given), the Ki in test [1] amounted to 5.61 µM; in test [3], 0.015 µM. In test [2], the Selectivity ratio was 374.

For `COC(Cc1ccc(O)cc1)CN1CCC(Cc2ccccc2)CC1` (stereo not given), the Ki in test [1] was 0.305 µM. Moreover, in test [2], the Selectivity ratio was 15.

In test [1], `Oc1ccc(CC(O)CN2CCC(Cc3ccccc3)CC2)cc1` (stereo not given) came in with a Ki of 0.305 µM. In test [2], the Selectivity ratio was determined as 80.

On to `O=C(Cc1ccc(O)cc1)CN1CCC(Cc2ccccc2)CC1`, for which the inhibition constant (Ki) in test [1] amounted to 0.61 µM; in test [3], 0.0226 µM. In addition, the Selectivity ratio in test [2] is 27.

Regarding `Cc1ccc(CC2(O)CCN(C[C@H](O)Cc3ccc(O)cc3)CC2)cc1`, the Ki is 0.0049 µM in test [3] and 7.3 µM in test [4]. The same compound registered an ED50 in the test on Mus musculus of 10 mg/kg. In addition, the IC50 in test [5] was 0.019 µM; in test [6], over 10 µM.

Consider `Oc1ccc(CC(O)CN2CCC(O)(Cc3ccccc3)CC2)cc1` (stereo not given), for which the values for the Ki in test [1] and in test [3] were 4.512 µM and 0.0226 µM, respectively. In addition, the Selectivity ratio in test [2] came out at 200.

In the case of `CC(Cc1ccc(O)cc1)CN1CCC(Cc2ccccc2)CC1` (stereo not given), the figures for the Ki in test [1] and in test [3] were 0.0915 µM and 0.0034 µM, respectively. Moreover, the Selectivity ratio in test [2] was 27.

The record behind these values is ChEMBL document CHEMBL1133913, “Discovery of (R)-1-[2-hydroxy-3-(4-hydroxy-phenyl)-propyl]-4-(4-methyl-benzyl)-piperidin-4-ol: a novel NR1/2B subtype selective NMDA receptor antagonist” (Bioorg Med Chem Lett, 2001).
